Results as given in ChEMBL document CHEMBL5370658, “Development of First-in-Class Dual Sirt2/HDAC6 Inhibitors as Molecular Tools for Dual Inhibition of Tubulin Deacetylation” (J Med Chem, 2023).
Activity calls are given as the source filed them. The calls are words filed in the database; no cut-off is given here.

Key:
[1] = molecular target: Histone deacetylase 4 (Homo sapiens) (UniProt P56524); assay: Inhibition of HDAC4 (unknown origin) using Abz-SRGGK(STFA)FRR-NH2 as substrate at 6 to 20000 nM preincubated for 5 mins followed by substrate addition and measured every 30 secs for 30 mins by continuous fluorescence based assay; conditions: dose 6-20000 nM, time 35.0 min
Summary of the method: (§1)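 Continuous fluorescence assay in 20 mM HEPES pH 7.4, 140 mM NaCl, 10 mM KCl, 1 mM TCEP, 0.2 mg/mL BSA, 3% DMSO final. Enzyme (HDAC4 5 nM, HDAC5 10 nM, HDAC7 5 nM, HDAC9 20 nM) preincubated with inhibitor at room temperature. HDAC10 (5 nM) instead in 20 mM HEPES pH 7.4, 0.5 mg/mL BSA. Initial slope used as activity.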

[2] = molecular target: Histone deacetylase 5 (Homo sapiens) (UniProt Q9UQL6); assay: Inhibition of HDAC5 (unknown origin) using Abz-SRGGK(STFA)FRR-NH2 as substrate at 6 to 20000 nM preincubated for 5 mins followed by substrate addition and measured every 30 secs for 30 mins by continuous fluorescence based assay; conditions: dose 6-20000 nM, time 35.0 min; summary of the method: as §1
[3] = molecular target: Histone deacetylase 9 (Homo sapiens) (UniProt Q9UKV0); assay: Inhibition of HDAC9 (unknown origin) using Abz-SRGGK(STFA)FRR-NH2 as substrate at 6 to 20000 nM preincubated for 5 mins followed by substrate addition and measured every 30 secs for 30 mins by continuous fluorescence based assay; conditions: dose 6-20000 nM, time 35.0 min; summary of the method: as §1
[4] = molecular target: NAD-dependent protein deacylase sirtuin-5, mitochondrial (Homo sapiens) (UniProt Q9NXA8); assay: Inhibition of Sirt5 (unknown origin) using Bz-GVLK(Succ)EYGV-NH2 as substrate at 20 to 500 uM preincubated for 5 mins followed by enzyme addition and measured after 5 mins by RP-HPLC analysis; conditions: dose 20-500 µM, time 10.0 min
Summary of the method: (§2)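 Discontinuous HPLC assay, 120 µL in 20 mM Tris pH 7.8, 150 mM NaCl, 5 mM MgCl2, 0.2 mg/mL BSA, 5% DMSO. Inhibitor preincubated at 37 °C with NAD+ (1 mM) and substrate (Sirt5 5 µM; Sirt6 20 µM). Started with enzyme (Sirt5 100 nM; Sirt6 500 nM). Quenched with TFA/ACN. Sirt5 read by A220, Sirt6 by A360 (nitrotyrosine). Performed once in duplicates; IC50 by nonlinear regression.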

[5] = molecular target: NAD-dependent protein deacylase sirtuin-6 (Homo sapiens) (UniProt Q8N6T7); assay: Inhibition of Sirt6 (unknown origin) using Ac-EALPKK(Myr)Y(NO2)GG-NH2 as substrate at 20 to 500 uM preincubated for 5 mins followed by enzyme addition and measured after 1 hr by RP-HPLC analysis; conditions: dose 20-500 µM, time 65.0 min; summary of the method: as §2
[6] = molecular target: T1, Protein deacetylase HDAC6 (Homo sapiens) (UniProt Q9UBN7); assay: Binding affinity to HDAC6 in human MCF7 cells assessed as target engagement by measuring rescue of PROTAC induced protein degradation at 20 uM preincubated with compound for 30 mins followed by PROTAC 4-((5-(8-(2-((2-(2,6-dioxopiperidin-3-yl)-1,3-dioxoisoindolin-4 yl)oxy)acetamido)octanamido)-2-meth …; type: cell-based; conditions: time 6.5 hrs
T1 sequence (whole entry): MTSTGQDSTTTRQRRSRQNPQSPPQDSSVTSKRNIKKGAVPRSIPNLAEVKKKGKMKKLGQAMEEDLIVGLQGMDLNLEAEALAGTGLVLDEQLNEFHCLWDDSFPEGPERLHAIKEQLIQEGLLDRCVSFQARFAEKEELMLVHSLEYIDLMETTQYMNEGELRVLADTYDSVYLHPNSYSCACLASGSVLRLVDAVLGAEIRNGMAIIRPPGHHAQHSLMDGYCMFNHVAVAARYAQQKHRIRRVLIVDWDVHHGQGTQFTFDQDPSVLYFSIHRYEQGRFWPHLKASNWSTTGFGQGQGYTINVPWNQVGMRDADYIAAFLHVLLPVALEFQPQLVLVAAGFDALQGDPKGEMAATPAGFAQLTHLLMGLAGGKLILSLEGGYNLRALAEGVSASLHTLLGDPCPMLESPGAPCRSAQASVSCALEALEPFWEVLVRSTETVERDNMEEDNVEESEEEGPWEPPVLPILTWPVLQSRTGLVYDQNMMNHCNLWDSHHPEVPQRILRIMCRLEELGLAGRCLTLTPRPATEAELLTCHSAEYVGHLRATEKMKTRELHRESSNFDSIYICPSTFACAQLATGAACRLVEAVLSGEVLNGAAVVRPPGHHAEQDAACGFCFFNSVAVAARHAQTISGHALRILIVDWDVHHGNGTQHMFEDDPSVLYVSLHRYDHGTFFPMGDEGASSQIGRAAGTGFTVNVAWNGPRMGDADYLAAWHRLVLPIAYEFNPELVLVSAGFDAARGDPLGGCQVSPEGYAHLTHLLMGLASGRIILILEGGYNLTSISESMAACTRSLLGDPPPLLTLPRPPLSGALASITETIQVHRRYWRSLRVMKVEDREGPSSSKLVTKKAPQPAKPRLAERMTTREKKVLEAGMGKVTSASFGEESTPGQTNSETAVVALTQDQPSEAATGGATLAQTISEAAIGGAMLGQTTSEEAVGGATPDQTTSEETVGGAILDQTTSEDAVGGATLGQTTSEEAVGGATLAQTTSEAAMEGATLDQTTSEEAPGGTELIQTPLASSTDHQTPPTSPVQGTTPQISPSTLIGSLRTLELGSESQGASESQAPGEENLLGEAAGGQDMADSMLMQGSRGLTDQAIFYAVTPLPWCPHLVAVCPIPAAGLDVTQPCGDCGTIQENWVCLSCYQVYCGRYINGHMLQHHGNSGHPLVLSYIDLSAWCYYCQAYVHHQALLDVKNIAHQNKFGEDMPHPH

HGC-27 = assay: Cytotoxicity against human HGC-27 cells assessed as reduction in cell viability incubated for 72 hrs by MTS assay; type: functional, cell-based
Summary of the method: (§3)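 Cell viability EC50 from at least two independent experiments, each run in triplicate. Results are compared by t-test.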

W1 Ovarian cancer cell = assay: Cytotoxicity against human W1 Ovarian cancer cells assessed as reduction in cell viability incubated for 72 hrs by MTT assay; type: functional, cell-based; summary of the method: as §3
MCF7 = assay: Cytotoxicity against human MCF7 cells assessed as reduction in cell viability incubated for 72 hrs by MTT assay; type: functional, cell-based; summary of the method: as §3
PC-3M-luc [7] = assay: Cytotoxicity against human PC-3M-luc cells assessed as reduction in cell viability incubated for 72 hrs by MTS assay; type: functional, cell-based; summary of the method: as §3
[8] = molecular target: Histone deacetylase 1/2/3 (Homo sapiens) (UniProt Q13547+O15379+Q92769); assay: Inhibition of HDAC1/2/3 in human MCF7 cells assessed as increase in histone H3 acetylation at 10 to 20 uM incubated for 24 hrs by Western blot analysis; type: cell-based; conditions: dose 10-20 µM
PC-3M-luc [9] = conditions: Homo sapiens, dose 20.0 µM, time 5.0 hrs

Chain of Histone deacetylase 9 (Homo sapiens) (Q9UKV0 whole entry): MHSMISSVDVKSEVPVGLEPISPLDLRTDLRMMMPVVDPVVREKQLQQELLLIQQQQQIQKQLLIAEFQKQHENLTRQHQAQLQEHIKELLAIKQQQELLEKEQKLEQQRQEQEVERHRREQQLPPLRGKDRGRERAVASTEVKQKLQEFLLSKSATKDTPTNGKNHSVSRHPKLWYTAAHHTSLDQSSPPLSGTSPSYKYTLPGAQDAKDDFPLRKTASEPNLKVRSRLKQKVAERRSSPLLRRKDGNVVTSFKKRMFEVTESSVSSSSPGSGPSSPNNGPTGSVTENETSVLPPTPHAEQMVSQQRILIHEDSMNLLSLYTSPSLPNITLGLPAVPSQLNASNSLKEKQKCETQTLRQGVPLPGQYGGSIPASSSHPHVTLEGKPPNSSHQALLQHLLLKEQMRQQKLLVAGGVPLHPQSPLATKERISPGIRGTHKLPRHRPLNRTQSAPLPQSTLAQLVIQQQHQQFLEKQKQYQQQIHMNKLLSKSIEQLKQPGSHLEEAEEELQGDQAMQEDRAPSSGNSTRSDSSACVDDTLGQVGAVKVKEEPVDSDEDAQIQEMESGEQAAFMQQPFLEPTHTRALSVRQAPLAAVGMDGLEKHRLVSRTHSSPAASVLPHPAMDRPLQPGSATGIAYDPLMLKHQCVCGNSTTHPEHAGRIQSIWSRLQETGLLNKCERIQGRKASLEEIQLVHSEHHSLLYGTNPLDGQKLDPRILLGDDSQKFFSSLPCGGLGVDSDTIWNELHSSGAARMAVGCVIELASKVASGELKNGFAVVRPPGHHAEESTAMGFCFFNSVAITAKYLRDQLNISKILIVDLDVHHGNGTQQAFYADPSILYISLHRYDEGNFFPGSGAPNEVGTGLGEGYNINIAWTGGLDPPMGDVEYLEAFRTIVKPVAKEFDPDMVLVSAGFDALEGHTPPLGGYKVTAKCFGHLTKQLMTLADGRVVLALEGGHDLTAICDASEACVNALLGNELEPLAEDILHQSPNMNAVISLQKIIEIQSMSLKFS
Chain of Histone deacetylase 4 (Homo sapiens) (P56524 whole entry): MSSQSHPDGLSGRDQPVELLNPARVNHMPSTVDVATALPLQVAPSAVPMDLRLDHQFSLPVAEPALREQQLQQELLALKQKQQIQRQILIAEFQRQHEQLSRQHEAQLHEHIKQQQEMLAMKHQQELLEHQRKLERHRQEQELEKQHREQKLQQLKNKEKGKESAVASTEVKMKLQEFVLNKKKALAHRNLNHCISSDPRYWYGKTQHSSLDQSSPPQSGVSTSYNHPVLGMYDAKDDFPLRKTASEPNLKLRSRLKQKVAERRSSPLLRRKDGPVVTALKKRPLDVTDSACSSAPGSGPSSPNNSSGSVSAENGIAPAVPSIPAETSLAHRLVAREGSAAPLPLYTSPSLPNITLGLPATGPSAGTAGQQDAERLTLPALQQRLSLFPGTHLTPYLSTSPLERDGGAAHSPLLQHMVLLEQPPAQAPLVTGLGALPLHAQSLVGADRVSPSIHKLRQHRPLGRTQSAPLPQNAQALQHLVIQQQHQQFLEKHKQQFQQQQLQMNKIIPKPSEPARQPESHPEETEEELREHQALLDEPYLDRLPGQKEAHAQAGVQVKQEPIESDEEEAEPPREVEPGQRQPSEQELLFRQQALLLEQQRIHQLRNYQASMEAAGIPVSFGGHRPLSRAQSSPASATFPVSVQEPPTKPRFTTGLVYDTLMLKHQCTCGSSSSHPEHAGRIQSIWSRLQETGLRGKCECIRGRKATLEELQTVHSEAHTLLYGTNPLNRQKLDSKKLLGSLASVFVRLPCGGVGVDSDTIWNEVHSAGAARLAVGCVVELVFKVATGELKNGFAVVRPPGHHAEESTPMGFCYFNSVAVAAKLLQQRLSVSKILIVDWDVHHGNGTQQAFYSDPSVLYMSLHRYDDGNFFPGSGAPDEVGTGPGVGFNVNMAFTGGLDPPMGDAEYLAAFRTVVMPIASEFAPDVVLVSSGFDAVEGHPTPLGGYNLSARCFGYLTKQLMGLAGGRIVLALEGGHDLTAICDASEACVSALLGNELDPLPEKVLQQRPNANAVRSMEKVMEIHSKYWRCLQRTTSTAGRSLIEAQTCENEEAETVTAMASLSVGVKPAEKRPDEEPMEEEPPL
Chain of NAD-dependent protein deacylase sirtuin-5, mitochondrial (Homo sapiens) (Q9NXA8 37-310 limits assumed): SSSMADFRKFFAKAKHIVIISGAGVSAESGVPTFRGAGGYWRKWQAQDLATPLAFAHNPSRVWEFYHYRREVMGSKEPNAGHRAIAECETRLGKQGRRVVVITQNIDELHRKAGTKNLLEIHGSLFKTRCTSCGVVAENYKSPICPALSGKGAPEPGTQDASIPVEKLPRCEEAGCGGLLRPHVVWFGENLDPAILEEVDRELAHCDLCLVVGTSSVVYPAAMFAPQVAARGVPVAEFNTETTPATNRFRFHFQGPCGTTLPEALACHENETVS
Chain of Histone deacetylase 5 (Homo sapiens) (Q9UQL6 whole entry): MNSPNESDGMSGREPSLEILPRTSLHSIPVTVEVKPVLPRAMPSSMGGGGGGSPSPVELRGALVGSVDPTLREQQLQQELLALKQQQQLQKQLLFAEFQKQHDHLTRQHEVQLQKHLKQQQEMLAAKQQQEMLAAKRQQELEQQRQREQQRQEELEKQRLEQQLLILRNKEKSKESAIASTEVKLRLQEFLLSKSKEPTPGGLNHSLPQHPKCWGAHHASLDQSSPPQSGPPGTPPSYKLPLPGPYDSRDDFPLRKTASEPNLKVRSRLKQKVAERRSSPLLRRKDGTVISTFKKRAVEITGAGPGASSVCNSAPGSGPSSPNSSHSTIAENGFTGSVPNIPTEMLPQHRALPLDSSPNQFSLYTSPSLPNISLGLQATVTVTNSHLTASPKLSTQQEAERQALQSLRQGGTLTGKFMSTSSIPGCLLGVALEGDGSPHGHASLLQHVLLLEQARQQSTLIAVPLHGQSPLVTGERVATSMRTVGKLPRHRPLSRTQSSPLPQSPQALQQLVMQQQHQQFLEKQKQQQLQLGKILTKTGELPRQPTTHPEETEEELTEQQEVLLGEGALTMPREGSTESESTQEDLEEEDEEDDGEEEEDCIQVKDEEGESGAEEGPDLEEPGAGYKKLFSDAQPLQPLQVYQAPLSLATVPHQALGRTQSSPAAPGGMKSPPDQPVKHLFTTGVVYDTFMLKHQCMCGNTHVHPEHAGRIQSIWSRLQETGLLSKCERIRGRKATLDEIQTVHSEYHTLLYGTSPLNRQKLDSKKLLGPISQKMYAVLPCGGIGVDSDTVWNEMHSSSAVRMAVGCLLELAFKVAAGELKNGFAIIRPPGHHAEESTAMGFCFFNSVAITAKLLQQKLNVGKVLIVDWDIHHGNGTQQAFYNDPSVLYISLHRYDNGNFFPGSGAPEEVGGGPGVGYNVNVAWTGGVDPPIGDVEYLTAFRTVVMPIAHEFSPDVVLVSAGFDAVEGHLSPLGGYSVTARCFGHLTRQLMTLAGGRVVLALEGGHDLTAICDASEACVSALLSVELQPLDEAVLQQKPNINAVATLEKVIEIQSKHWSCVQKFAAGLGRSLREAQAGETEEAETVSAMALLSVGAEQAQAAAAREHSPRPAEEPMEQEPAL
Chain of NAD-dependent protein deacylase sirtuin-6 (Homo sapiens) (Q8N6T7 whole entry): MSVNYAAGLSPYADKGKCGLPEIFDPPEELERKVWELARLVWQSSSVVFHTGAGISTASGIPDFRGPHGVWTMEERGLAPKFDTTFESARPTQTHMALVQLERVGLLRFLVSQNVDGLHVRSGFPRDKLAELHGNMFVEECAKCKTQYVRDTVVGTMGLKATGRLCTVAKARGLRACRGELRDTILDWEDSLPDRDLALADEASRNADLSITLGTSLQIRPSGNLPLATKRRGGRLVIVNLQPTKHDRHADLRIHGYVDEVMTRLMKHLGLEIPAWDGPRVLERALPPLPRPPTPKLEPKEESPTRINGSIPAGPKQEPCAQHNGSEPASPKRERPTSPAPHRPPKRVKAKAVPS

SMILES: CCCCN(Cc1ccc(C(=O)NO)cc1)C(=O)CCCCn1cc(COc2cccc(Cc3cnc(NC(=O)CSc4nc(C)cc(C)n4)s3)c2)nn1
- inhibition [1]: inactive
- inhibition [2]: inactive
- inhibition [3]: inactive
- inhibition [4]: inactive
- inhibition [5]: inactive
- Activity [6]: Active
- Activity (HGC-27): Active
- Activity (W1 Ovarian cancer cell): Active
- Activity (MCF7): Active
- Activity (PC-3M-luc [7]): Active
- inhibition [8]: inactive
- inhibition (PC-3M-luc [9]): Active
